Bioassay records deposited in PubChem by Johns Hopkins Ion Channel Center.
Compounds with a hit are over-represented: about 3.5% of the library has one in this group of screens.
MrgX1 allo act: human MrgX1 positive allosteric modulation, primary screen. Q96LB2. MrgX1-HEK293, Fluo-4 calcium flux, FDSS; stronger effect = higher value. B-score at 10 µM. 310,000 compounds, 0.63% hits. AID 588675;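 active means plate-corrected calcium response at least 3 library SD above typical, normal starting fluorescence, not activating the receptor alone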;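 further: compound read alongside a low EC10 to EC30 dose of BAM8-22 agonist; peak minus trough fluorescence over baseline measured at the second addition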
Target sequence (Q96LB2 whole entry, looked up): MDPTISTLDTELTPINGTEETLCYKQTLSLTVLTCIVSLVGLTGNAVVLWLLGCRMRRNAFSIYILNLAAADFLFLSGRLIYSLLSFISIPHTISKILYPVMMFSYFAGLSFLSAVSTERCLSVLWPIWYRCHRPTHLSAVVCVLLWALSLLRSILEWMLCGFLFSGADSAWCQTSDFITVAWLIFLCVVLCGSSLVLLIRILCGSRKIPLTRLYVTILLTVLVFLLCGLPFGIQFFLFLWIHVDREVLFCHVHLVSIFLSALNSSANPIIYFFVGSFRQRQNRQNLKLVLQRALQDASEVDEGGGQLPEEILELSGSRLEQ
MrgX1 ag: activates human MrgX1 receptor signaling. Q96LB2. MrgX1-HEK293 cells, Fluo-4 calcium fluorescence, agonist mode; stronger effect = higher value. B-score at 10 µM. 310,000 compounds, 0.44% hits. AID 588627;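 active means calcium response B-score plate-corrected fluorescence ratio at least 3 library SD, with starting fluorescence B-score inside 5 SD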
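Assay system: stable human MrgX1 HEK293 cell line. Quantity: 15,000 cells per well. Schedule: cells plated overnight, dye loaded 0.5 h 37 °C, 0.5 h room temperature. Detection: Fluo-4 NW calcium-flux fluorescence, kinetic read. Read-out basis: peak-minus-minimum fluorescence over baseline, converted to B scores. Control set: positive and negative control wells on each plate.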
RGS4 pot: potentiators or activators of RGS4; HEK293 M3R/inducible RGS4, carbachol calcium flux Fluo4; stronger effect = lower value; B-score at 10 µM; 310,000 compounds, 0.92% hits;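 active means B-score of the integrated calcium signal more than 4 SD below the library mean, with starting fluorescence not abnormally high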;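 further: negative B-score means reduced calcium response which marks RGS4 activation or potentiation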
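test system = M3R-expressing HEK293 line, RGS4 induced by doxycycline | probe or stimulus = carbachol at ECmax as muscarinic agonist stimulus | timing = dye loading 30 min 37 °C, buffer rest 30 min RT | signal = calcium dye Fluo4 fluorescence | evaluation = B score from integrated fluorescence ratio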
RGS4 block: human RGS4 inhibition | P49798 | HEK293 M3R/RGS4 inducible, Fluo-4 calcium flux; stronger effect = higher value; triggered by carbachol at its EC20 | B-score at 10 µM | 310,000 compounds, 0.45% hits | AID 463165;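 active means B-score, a plate-corrected calcium signal, over three deviations above library mean, with baseline fluorescence within five deviations of library mean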;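 further: RGS4 expression induced by doxycycline in cells with stable M3 receptor; B-score is computed from the integrated fluorescence ratio over baseline after carbachol; higher B-score means a larger calcium signal and so more RGS4 inhibition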
Target sequence (P49798 whole entry, looked up): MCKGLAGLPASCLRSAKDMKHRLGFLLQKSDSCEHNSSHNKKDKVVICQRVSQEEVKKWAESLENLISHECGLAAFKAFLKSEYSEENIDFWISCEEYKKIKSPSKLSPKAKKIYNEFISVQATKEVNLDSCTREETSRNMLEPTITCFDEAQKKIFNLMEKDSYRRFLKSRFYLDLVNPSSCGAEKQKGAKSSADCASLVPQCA
MrgX1 antag: antagonists of human MrgX1 receptor; Q96LB2; AID 588676; MRGX1-HEK293 calcium flux, Fluo-4, BAM8-22 antagonism; stronger effect = lower value; 310,000 compounds, 1.3% hits; B-score at 10 µM;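 active means calcium-response B-score plate-corrected more than 3 library SD below zero, starting fluorescence within 5 deviations, no agonist response on first addition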;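 further: peak minus trough fluorescence over baseline after final BAM8-22 challenge near maximal dose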
Each line names hits and unclear results; the compound was inactive in the other large screens.

Cc1ccccc1-n1c(O)c(/C=C2/C(c3ccccc3)=Nc3ccccc32)c(=O)[nH]c1=O	none
CCN(CC)C(=O)c1ccc2c(c1)C1C(Cl)C(Sc3ccccc3[N+](=O)[O-])CC1C(C(=O)O)N2 (stereo not given)	MrgX1 antag -6.66
O=C1NC(=O)N(Cc2ccccc2)C(=O)/C1=C/c1cnc(-c2ccccc2)nc1	none
FC(F)(F)c1ccc2c(c1)N(CCCN1CCN(CCCl)CC1)c1ccccc1S2	RGS4 pot -8.9
COP(=S)(OC)c1c(C)nn(CCC#N)c1NC(=O)c1ccc(Cl)cc1	none
C/C=C(\C)C(=O)OC1C(C)=C2C(C1OC(=O)CCCCC)C(C)(OC(C)=O)CC(OC(=O)CCC)C1(O)C2OC(=O)C1(C)O (stereo not given)	MrgX1 ag 49.3, RGS4 pot -8.9
CCOc1ccccc1CN1C2CCC1CC(c1ccc(C)cc1)C2 (stereo not given)	none
Cc1c(C(=O)C(=O)N2CCC3(CC2)OCCO3)c2ccccc2n1C	none
CC1CN=C(Nc2ccccc2)S1 (stereo not given)	none
CCOP(=S)(OCC)c1ccc(N(C)C)cc1	MrgX1 allo act 10.2
C[N+]1(CCC(C(N)=O)(c2ccccc2)c2ccccc2)CCCCC1	RGS4 pot -7
COC(=O)C1=C(c2cc3ccccc3o2)C[C@@H]2CC[C@H]1N2C(=O)NCc1ccco1	none
C=CCn1c(O)c(/C=N/NC(=O)c2ccncc2)c(=O)[nH]c1=O	none
C=C(C)[C@@]12OC3(c4ccccc4)O[C@@H]1C1[C@@H]4O[C@]4(CO)[C@@H](O)[C@]4(O)C(=O)C(C)=C[C@H]4[C@@]1(O3)[C@H](C)[C@H]2OC(=O)/C=C/C=C/c1ccccc1 (stereo not given in full)	RGS4 pot -8.62
Cc1ccc(NP(=O)(Oc2ccccc2F)Oc2ccccc2F)cc1	MrgX1 antag -6.72
O=C1Nc2ccccc2/C1=C/c1cnc[nH]1	MrgX1 antag -6.74
CCN(CC)CCCOC(=O)C(OC(C)C)(c1ccccc1)c1ccccc1	RGS4 pot -10.6
COc1ccc(CNCCc2c(C)[nH]c3ccc(OC(F)(F)F)cc23)c(OC)c1	MrgX1 antag -4.7
Cc1ccc(C(O)(c2ccc(C)c(C)c2)C2CN3CCC2CC3)cc1C (stereo not given)	none
COc1ccc(CN2CCCC(C(=O)c3ccc(Cl)cc3)C2)c(OC)c1 (stereo not given)	none
Cc1cccc(N2C(=O)NC(=O)/C(=C\c3ccc4c(c3)CCCN4Cc3ccccc3)C2=O)c1	MrgX1 allo act 12
C=CC1CN2CCC1CC2c1[nH]c2ccccc2c1CCO (stereo not given)	none
Cc1ccc2cc(CNCCc3ccccc3C)c(=O)[nH]c2c1	none
NC(Cc1ccccc1)Cc1ccccc1	none
CN1C2CCC1CC(=NO)C2	MrgX1 antag -5.3
Cn1cccc1/C=C1\C(=O)NC(=O)N(Cc2ccco2)C1=O	none (no result: MrgX1 allo act, MrgX1 ag, MrgX1 antag)
C[N+]1(C)C2CCC1CC(OC(=O)C(CO)c1ccccc1)C2 (stereo not given)	RGS4 pot -8.6
CCOc1cccc(=NC2CCCCC2)c2c(C)n(C)c(C)c12	MrgX1 antag -5.99
CN1[C@@H]2CC[C@H]1CC(OC1c3ccccc3CCc3ccccc31)C2 (stereo not given in full)	none (no result: RGS4 pot, RGS4 block)
O=C(O)c1ccccc1-c1ccc(C=C2C(=O)N(c3ccccc3)C(=S)N(c3ccccc3)C2=O)o1	none
O=C(c1ccc(Cl)cc1)C1CCCN(Cc2cccc3cnccc23)C1 (stereo not given)	RGS4 pot -7.28
Cc1ccc(N=C(/N=C(\N)N[N+](=O)[O-])Nc2ccc(C)cc2)cc1	none
C=CCN1C(=O)/C(=C/c2cc(C)n(-c3ccccn3)c2C)C(=O)NC1=S	MrgX1 antag -5.17
Cc1cc(C)cc(NC2=NCCCS2)c1	none
O=C(c1ccc(Cl)cc1)C1CCCN(Cc2ccc3ncccc3c2)C1 (stereo not given)	RGS4 pot -7.35
CCOP(=O)(OCC)c1cccc(O)c1	MrgX1 antag -4.58
CCN(CC)c1ccc(/C=C2/C(=O)NC(=O)N(CC3CCCO3)C2=O)cc1 (stereo not given)	MrgX1 antag -4.55
C[N+](C)(C)Cc1ccccc1	RGS4 pot -8.55
C#CC1(OC(=O)c2ccccc2)CC(C)N(C)CC1C (stereo not given)	RGS4 pot -7.03
CN1CCN(C(=O)O[C@H]2c3nccnc3C(=O)N2c2ccc(Cl)cn2)CC1	none
COC(=O)C1=CCCN(C)C1	MrgX1 ag 56.7
Nc1ccc(CCN2CCN(c3cccc(C(F)(F)F)c3)CC2)cc1	none
Clc1ccc(CCC(Cn2ccnc2)Sc2c(Cl)cccc2Cl)cc1 (stereo not given)	none (no result: RGS4 pot, RGS4 block)
CC[N+]12CCC(CC1)C(C(O)(c1ccccc1)c1ccccc1)C2 (stereo not given)	RGS4 pot -7.96
CC(C)[N+]12CCC(CC1)C(C(O)(c1ccccc1)c1ccccc1)C2 (stereo not given)	RGS4 pot -8.43
CC1=Nc2ccccc2/C1=C/c1c(O)n(C)c(=O)[nH]c1=O	MrgX1 allo act 8.1
O=C(Nc1ccc(Cl)cc1)OC1CN2CCC1CC2 (stereo not given)	none
CN1CC(C(=O)c2ccc(Cl)cc2)C(c2ccc(Cl)cc2Cl)C1 (stereo not given)	none
O=C1NC(=O)N(CC2CCCO2)C(=O)/C1=C/c1cccs1 (stereo not given)	none
Oc1ccccc1C1NCc2ccccc2-n2cccc21 (stereo not given)	none
CCc1ccc(NP(=O)(Oc2ccccc2F)Oc2ccccc2F)cc1	none
Cc1ccc2c(c1)CC1(CN2C)C(=O)NC(=O)N(c2cccc(C)c2C)C1=O (stereo not given)	none
NCc1cc(=O)[nH]o1	none (no result: RGS4 pot, RGS4 block)
COc1ccc2c(c1)/C(=C/c1cnc[nH]1)C(=O)N2	none
CCOc1cc2c(cc1OCC)-n1cccc1C(c1cccc([N+](=O)[O-])c1)NC2 (stereo not given)	none
CCn1c(O)c(/C=N/NC(=O)c2ccccc2)c(=O)n(CC)c1=S	MrgX1 ag 48.6
CN(C)c1ccc(P(=S)(N(C)C)N(C)C)cc1	none
COc1ccc(CN2CCCC(C(=O)c3cccc(Cl)c3)C2)cc1 (stereo not given)	none
CC/C(=C\C=C\[C@@H]1C=C[C@@H]2CCC[C@H]2[C@@H]1C(=O)c1ccc[nH]1)[C@@H]1O[C@@H]([C@@H](C)C(=O)O)CC[C@@H]1C	MrgX1 ag 35.2, RGS4 pot -8.25
